Measurements reported in ChEMBL document CHEMBL2157900, “Design, synthesis and in vitro activities on anti-platelet aggregation of 4-methoxybenzene-1,3-isophthalamides” (Bioorg Med Chem Lett, 2012).

How the values were obtained:
[1] = Antiplatelet activity against rat platelet rich plasma assessed as inhibition of ADP-induced platelet aggregation after 2 mins by Born test method; format: functional
How it was run: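 Rat blood was collected into 3.8% sodium citrate (1:9, v/v). Platelet-rich plasma was obtained by centrifugation at room temperature for 10 min (500–800 rpm). Platelet-poor plasma, made by spinning PRP at room temperature for 15 min (3000 rpm), set zero. Compound was incubated with PRP for 2 min, then aggregation was stimulated with ADP and read on an aggregometer. Results are given as percentage inhibition and IC50.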

Platelet = experiment: Ratio of picotamide IC50 to compound IC50 for rat platelet rich plasma assessed as inhibition of ADP-induced platelet aggregation; format: functional

SMILES	IC50 [1] [nM]	Ratio IC50 (Platelet)
COc1ccc(C(=O)NCCc2ccccc2)cc1C(=O)NCCc1ccccc1	240	–
COc1ccc(C(=O)Nc2ccc(C(C)=O)cc2)cc1C(=O)Nc1ccc(C(C)=O)cc1	670	–
COc1ccc(C(=O)Nc2ccc(F)cc2)cc1C(=O)Nc1ccc(F)cc1	600	–
COc1ccc(C(=O)NCc2ccccc2)cc1C(=O)NCc1ccccc1	580	–
COc1ccc(C(=O)Nc2ccc(I)cc2)cc1C(=O)Nc1ccc(I)cc1	490	–
COc1ccc(C(=O)Nc2ccccc2I)cc1C(=O)Nc1ccccc1I	300	–
COc1ccc(C(=O)Nc2ccc(Br)cc2)cc1C(=O)Nc1ccc(Br)cc1	510	–

The next lines start with results.

IC50 [1] [nM]	SMILES	Ratio IC50 (Platelet)
760	COc1ccc(C(=O)NCc2cccnc2)cc1C(=O)NCc1cccnc1 [PICOTAMIDE]	–
810	CCOc1cccc(NC(=O)c2ccc(OC)c(C(=O)Nc3cccc(OCC)c3)c2)c1	–
770	COc1ccc(C(=O)Nc2ccccc2)cc1C(=O)Nc1ccccc1	–
660	COc1ccc(C(=O)Nc2ccccc2Br)cc1C(=O)Nc1ccccc1Br	–
490	COc1cccc(NC(=O)c2ccc(OC)c(C(=O)Nc3cccc(OC)c3)c2)c1	–
490	CCCCOc1ccc(NC(=O)c2ccc(OC)c(C(=O)Nc3ccc(OCCCC)cc3)c2)cc1	–
20	COc1ccc(C(=O)Nc2ccccc2Cc2ccccc2)cc1C(=O)Nc1ccccc1Cc1ccccc1	10
590	COc1ccc(C(=O)Nc2ccccc2CC#N)cc1C(=O)Nc1ccccc1CC#N	–
860	COc1ccc(C(=O)Nc2ccccc2F)cc1C(=O)Nc1ccccc1F	–
750	COc1ccc(C(=O)Nc2ccc([N+](=O)[O-])cc2)cc1C(=O)Nc1ccc([N+](=O)[O-])cc1	–
640	COc1ccc(C(=O)Nc2ccc(C)cc2)cc1C(=O)Nc1ccc(C)cc1	–
